Test results from publication PMC3667888 (Channels, 2013).
Residue numbers refer to the chain shown, from its start.

Tests used:
Format in all cases: cell-based
[1] = target: T1, wild-type Kv4.2/KChIP1b channels (Rattus norvegicus, UniProt Q63881)
T1 sequence (Q63881 1-630): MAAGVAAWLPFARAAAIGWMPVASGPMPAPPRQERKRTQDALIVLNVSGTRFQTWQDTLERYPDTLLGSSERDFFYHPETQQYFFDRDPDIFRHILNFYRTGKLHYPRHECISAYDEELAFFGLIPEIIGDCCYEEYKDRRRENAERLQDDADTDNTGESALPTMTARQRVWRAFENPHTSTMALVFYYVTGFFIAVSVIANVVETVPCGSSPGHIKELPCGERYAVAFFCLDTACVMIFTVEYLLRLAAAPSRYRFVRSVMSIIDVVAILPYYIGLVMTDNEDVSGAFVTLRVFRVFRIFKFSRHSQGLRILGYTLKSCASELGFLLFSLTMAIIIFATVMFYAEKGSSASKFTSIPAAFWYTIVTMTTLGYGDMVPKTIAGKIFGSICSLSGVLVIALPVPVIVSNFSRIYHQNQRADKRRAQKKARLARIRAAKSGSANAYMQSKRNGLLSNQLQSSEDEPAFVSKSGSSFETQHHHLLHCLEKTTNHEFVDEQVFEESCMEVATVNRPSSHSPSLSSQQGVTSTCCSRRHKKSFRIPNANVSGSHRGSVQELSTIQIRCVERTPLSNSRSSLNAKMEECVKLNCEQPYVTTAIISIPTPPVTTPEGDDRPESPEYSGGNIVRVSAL
Procedure, shortened: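 Rat Kv4.2 (WT or QuikChange mutant) RNA co-injected equimolar with KChIP1b, 5–10 ng/oocyte, into Xenopus oocytes held 1–5 d at 17–19 °C. Two-electrode voltage clamp at room temperature in perfused Na/K methanesulfonate HEPES saline, pH 7.4–7.5, with P/−4 or P/−6 leak subtraction. Peak current at +40 mV (from −90 mV) after 10 min of 10 μM AA is expressed relative to pre-AA current. Mean ± SE, n = cells.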

[2] = target: T2, Kv4.2 R311Q mutant channels (co-injected with KChIP1b) (Rattus norvegicus, UniProt Q63881, R311Q); experiment: Two-electrode voltage clamp, R311Q mutant Kv4.2/KChIP1b in Xenopus oocytes; settings: 10 µM AA, 10 min
T2 sequence (Q63881 1-630 R311Q): T1 sequence (Q63881 1-630) with R311Q

[3] = target: T3, Kv4.2 V261F/K318Q double mutant channels (co-injected with KChIP1b) (Rattus norvegicus, UniProt Q63881, K318Q/V261F)
T3 sequence (Q63881 1-630 V261F/K318Q): T1 sequence (Q63881 1-630) with V261F, K318Q
Procedure, shortened: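 Xenopus oocytes co-expressing rat Kv4.2 (WT or mutant) with equimolar KChIP1b were recorded by two-electrode voltage clamp at room temperature. Peak conductance was calculated as G = I/(Vm − Vh), with Vh = −100 mV, and normalized to each cell's Gmax. It was plotted against step potential without and with 10 μM AA and fit to a first-order Boltzmann function to give V1/2 and slope.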

- V1/2 of conductance-voltage curve with AA ([1]; 10 µM AA, WT): −13.4 mV
- rightward shift in V1/2 of the conductance-voltage relationship in the presence of AA ([1]; 10 µM AA, WT): +7 mV
- slope factor (k) of Boltzmann fit with AA ([1]; 10 µM AA, WT): 12.1
- decrease in Kv4.2 currents ([1]; 10 µM AA, n = 3, same batch of oocytes as Kv1.2/2.1, +40 mV test potential): 30.7 ± 1.8%
- Kd ([1]; fitted Kd for AA inhibition of peak current, Hill equation, nH = 1, +40 mV, 1 to 300 µM AA, WT): 21.1 µM
- inhibition at 10 µM ([1]; read-out: inhibition of the peak K+ current): 30%
- V1/2 of conductance-voltage curve with AA ([3]; 10 µM AA): −19.1 mV
- slope factor (k) of Boltzmann fit with AA ([3]; 10 µM AA): 8.4
- Kd ([3]; fitted Kd for AA inhibition of peak current, Hill equation, nH = 1, +40 mV): 45.7 µM
SMILES: CCCCC/C=C\C/C=C\C/C=C\C/C=C\CCCC(=O)O [AA, arachidonic acid]
- inhibition of peak K+ current by AA, effect of mutation [2]: did not significantly disrupt the inhibitory effects of AA
